{"data": "Measured values from different studies", "PKMYT1": "Membrane-associated tyrosine- and threonine-specific cdc2-inhibitory kinase (PKMYT1, Homo sapiens, UniProt Q99640)", "ADRB2": "Beta-2 adrenergic receptor (ADRB2, Homo sapiens, UniProt P07550)", "BRD9": "Bromodomain-containing protein 9 (BRD9, Homo sapiens, UniProt Q9H8M2)", "note": "Each line is one published result; the experiments were not run side by side."}
{"SMILES": "COc1ccc2oc(-c3ccc4nc(N)oc4c3)c/c(=N\\c3ccccc3NC(=O)CCN)c2c1", "target": "Activin receptor type-2A (ACVR2A, Homo sapiens, UniProt P27037)", "observed": "binding", "method": "competition with immobilised ligand", "concentration": "1 µM", "measurement": "remaining binding", "value": "109%"}
{"SMILES": "Cc1ncc(-c2cc3cc(-c4c(C)ccc(O)c4C)cnc3[nH]2)cn1", "target": "PKMYT1", "observed": "cell-free assay", "method": "TR-FRET", "concentration": "3.333 µM", "measurement": "inhibition", "value": "104%"}
{"SMILES": "NC/C(=C\\F)COc1cccc(Cn2c(=S)[nH]c(=O)c3[nH]cnc32)c1", "target": "ADRB2", "observed": "ligand displacement", "method": "radioligand", "concentration": "10 µM", "measurement": "inhibition", "value": "< 50%"}
{"SMILES": "COc1cc(-c2cc(C(C)=O)n3ccccc23)c(OC)cc1C=O", "target": "BRD9", "observed": "thermal stability", "method": "DSF", "concentration": "200 µM", "measurement": "ΔTm", "value": "8.3 °C"}
{"SMILES": "CCCC[C@H](NC(C)=O)C(=O)N[C@H]1CC(=O)NCCCC[C@@H](C(=O)N2CCC[C@@H]2C(=O)N[C@@H](C(=O)N2CCC[C@@H]2C(N)=O)C(C)C)NC(=O)[C@H](Cc2c[nH]c3ccccc23)NC(=O)[C@H](CCCNC(=N)N)NC(=O)[C@@H](Cc2ccccc2)NC(=O)[C@@H]2CCCN2C1=O", "target": "Melanocortin receptor 5 (MC5R, Homo sapiens, UniProt P33032)", "observed": "cAMP", "mode": "agonist", "measurement": "Emax", "value": "102%"}
{"SMILES": "CCCCC(=O)Nc1ccc(-c2ccc3ncn(CCC)c(=O)c3c2)cn1", "target": "PKMYT1", "observed": "binding", "method": "competition with immobilised ligand", "concentration": "0.5 µM", "measurement": "remaining binding", "value": "86%"}
{"SMILES": "CC(=O)ON=C1C=CC(=C(C#N)c2ccccc2)C=C1", "target": "Serine/threonine-protein kinase haspin (HASPIN, Homo sapiens, UniProt Q8TF76)", "observed": "enzyme activity", "mode": "inhibitor", "method": "ADP detection", "concentration": "20 µM", "measurement": "activity vs control", "value": "57%"}
{"SMILES": "CCC(=O)c1cc(-c2cc(OC)c(Cn3ccnc3)c(OC)c2)c2ccccn12", "target": "BRD9", "observed": "thermal stability", "method": "DSF", "concentration": "200 µM", "measurement": "ΔTm", "value": "9.8 °C"}
{"SMILES": "Cc1cc(O)c(-c2ccc([C@@H](C)CN(C)C)cc2)c2c1[nH]c(=O)c1sccc12", "target": "Phosphatidylinositol 5-phosphate 4-kinase type-2 alpha (PIP4K2A, Homo sapiens, UniProt P48426)", "observed": "enzyme activity", "mode": "inhibitor", "concentration": "0.1 µM", "measurement": "inhibition", "value": "-0.0609%"}
{"SMILES": "COc1cc(C(C)O)c(OC)cc1-c1cc(C(C)=O)n2ccccc12 (stereo not drawn)", "target": "BRD9", "observed": "thermal stability", "method": "DSF", "concentration": "200 µM", "measurement": "ΔTm", "value": "9.9 °C"}
{"SMILES": "C1=C/COCc2cc(ccc2OCCN2CCCC2)Nc2nccc(n2)-c2cccc(c2)COC/1", "target": "Bone morphogenetic protein receptor type-1A (BMPR1A, Homo sapiens, UniProt P36894)", "observed": "binding", "concentration": "0.1 µM", "measurement": "remaining binding", "value": "89%"}
{"SMILES": "CCC(=O)c1cc(-c2cc(OC)c(Cn3ccnc3)cc2OC)c2ccccn12", "target": "BRD9", "observed": "thermal stability", "method": "DSF", "concentration": "200 µM", "measurement": "ΔTm", "value": "9.5 °C"}
{"SMILES": "Cc1cc(F)cc2c(CCC(=O)N[C@@H]3C(=O)NC[C@H]3O)c(-c3ccc(F)cc3)[nH]c12", "target": "ADRB2", "observed": "cell-free assay", "concentration": "10 µM", "measurement": "inhibition", "value": "-2%"}
{"SMILES": "COc1cc(-c2cc(C(C)=O)n3ccccc23)c(OC)cc1Cn1ccnc1", "target": "BRD9", "observed": "thermal stability", "method": "DSF", "concentration": "200 µM", "measurement": "ΔTm", "value": "11.8 °C"}
{"SMILES": "CCN1/C(=C/C(C)=O)Sc2ccc(F)cc21", "target": "Histamine H3 receptor (HRH3, Homo sapiens, UniProt Q9Y5N1)", "observed": "ligand displacement", "method": "radioligand", "concentration": "10 µM", "measurement": "inhibition", "value": "0%"}
